Test results as given in ChEMBL document CHEMBL1129321, “Discovery of an orally active non-peptide fibrinogen receptor antagonist” (J Med Chem, 1996).

Assays:
Homo sapiens [1] = species: Homo sapiens; test: Inhibitory activity against aggregation of human platelets; format: functional, organism-based
Outline: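 Human platelets were gel-filtered from PRP on Sepharose 2B and used at 3 × 10⁸ platelets/mL with 1 mg/mL fibrinogen. Compounds were added at 37 °C 2 min before activation with 10 µM ADP, with stirring at 1000 rpm at 37 °C. Aggregation was read as the maximal increase in light transmittance. IC50 is the mean over GFP from two to six donors.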

[2] = Oral bioavailability in dog; format: ADME, organism-based, Canis lupus familiaris; conditions: in vivo
Outline: (§1)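 Conscious dogs received compound intravenously and orally, and blood was sampled over time for plasma. Active plasma equivalents were measured by bioassay as inhibition of ¹²⁵I-fibrinogen binding to isolated, immobilized GPIIb/IIIa. Kinetic data points are means from four dogs.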

[3] = target: T1, Integrin alpha-IIb/beta-3 (Homo sapiens, UniProt P05106+P08514); test: Inhibition of [125I]fibrinogen binding to ADP-activated human gel filtered platelets
[4] = target: T1, Integrin alpha-IIb/beta-3; test: Inhibition of [125I]fibrinogen binding to isolated GPIIb/IIIa; format: protein-complex assay
Canis familiaris = species: Canis familiaris; test: Inhibitory activity against dog platelet aggregation in GFP; format: functional, organism-based; conditions: Canis lupus familiaris
Homo sapiens [5] = species: Homo sapiens; test: Inhibitory activity against platelet rich plasma; format: functional, organism-based
[6] = Half life from dog blood after intravenous administration at a dose of 0.3 mg/kg Expt-1; format: ADME, organism-based, Canis lupus familiaris; parameters: dose 0.3 mg/kg, route intravenous; outline: as §1
[7] = Half life from dog blood after intravenous administration at a dose of 0.3 mg/kg Expt-2; format: ADME, organism-based, Canis lupus familiaris; parameters: dose 0.3 mg/kg, route intravenous; outline: as §1
[8] = Half life from dog blood after oral administration at a dose of 3 mg/kg Expt-1; format: ADME, organism-based, Canis lupus familiaris; parameters: dose 3 mg/kg, route oral; outline: as §1
[9] = Half life from dog blood after oral administration at a dose of 3 mg/kg Expt-2; format: ADME, organism-based, Canis lupus familiaris; parameters: dose 3 mg/kg, route oral; outline: as §1

T1 sequence (P05106 27-788 limits assumed): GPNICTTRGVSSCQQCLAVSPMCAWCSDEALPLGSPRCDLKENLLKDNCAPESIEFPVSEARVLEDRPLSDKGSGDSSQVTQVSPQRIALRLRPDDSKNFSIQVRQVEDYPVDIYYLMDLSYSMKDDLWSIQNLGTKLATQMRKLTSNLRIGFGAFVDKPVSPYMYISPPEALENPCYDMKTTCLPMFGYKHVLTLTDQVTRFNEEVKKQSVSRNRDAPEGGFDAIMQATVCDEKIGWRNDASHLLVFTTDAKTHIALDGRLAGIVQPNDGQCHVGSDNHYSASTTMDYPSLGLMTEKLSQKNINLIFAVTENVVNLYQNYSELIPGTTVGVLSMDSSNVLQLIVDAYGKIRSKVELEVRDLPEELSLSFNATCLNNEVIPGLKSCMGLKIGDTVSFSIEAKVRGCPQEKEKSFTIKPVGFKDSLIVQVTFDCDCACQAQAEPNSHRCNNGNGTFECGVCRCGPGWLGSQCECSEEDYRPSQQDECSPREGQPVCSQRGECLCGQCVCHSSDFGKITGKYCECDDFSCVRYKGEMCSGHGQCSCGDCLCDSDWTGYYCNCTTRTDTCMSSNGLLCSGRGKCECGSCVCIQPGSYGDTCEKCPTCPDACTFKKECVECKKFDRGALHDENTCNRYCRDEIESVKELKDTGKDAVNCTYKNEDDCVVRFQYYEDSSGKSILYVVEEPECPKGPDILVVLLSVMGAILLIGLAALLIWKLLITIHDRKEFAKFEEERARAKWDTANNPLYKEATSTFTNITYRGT
T1 sequence (P08514 32-887 limits assumed): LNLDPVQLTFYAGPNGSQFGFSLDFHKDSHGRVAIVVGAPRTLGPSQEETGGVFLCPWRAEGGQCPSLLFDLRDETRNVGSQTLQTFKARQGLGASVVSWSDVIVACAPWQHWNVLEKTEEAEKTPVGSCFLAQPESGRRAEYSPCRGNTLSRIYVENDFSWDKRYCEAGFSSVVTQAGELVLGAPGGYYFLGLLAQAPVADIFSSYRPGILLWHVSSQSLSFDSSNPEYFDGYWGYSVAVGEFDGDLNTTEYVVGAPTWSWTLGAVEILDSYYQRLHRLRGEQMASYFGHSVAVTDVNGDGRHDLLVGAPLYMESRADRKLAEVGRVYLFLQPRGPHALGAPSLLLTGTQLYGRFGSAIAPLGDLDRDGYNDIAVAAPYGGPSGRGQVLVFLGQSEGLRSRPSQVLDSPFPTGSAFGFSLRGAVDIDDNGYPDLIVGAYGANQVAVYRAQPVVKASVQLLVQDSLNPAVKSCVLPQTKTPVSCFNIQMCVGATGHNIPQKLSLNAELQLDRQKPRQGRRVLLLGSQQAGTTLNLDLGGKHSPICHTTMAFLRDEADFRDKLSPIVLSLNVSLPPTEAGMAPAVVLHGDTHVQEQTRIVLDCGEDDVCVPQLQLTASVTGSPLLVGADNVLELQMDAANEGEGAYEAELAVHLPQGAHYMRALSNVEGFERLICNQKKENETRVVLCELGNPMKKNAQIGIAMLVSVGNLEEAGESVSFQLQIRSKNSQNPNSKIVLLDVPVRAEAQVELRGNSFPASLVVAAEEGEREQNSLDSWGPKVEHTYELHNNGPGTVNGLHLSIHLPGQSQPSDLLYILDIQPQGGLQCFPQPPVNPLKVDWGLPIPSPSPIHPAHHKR
T1 sequence (P08514 891-1039 limits assumed): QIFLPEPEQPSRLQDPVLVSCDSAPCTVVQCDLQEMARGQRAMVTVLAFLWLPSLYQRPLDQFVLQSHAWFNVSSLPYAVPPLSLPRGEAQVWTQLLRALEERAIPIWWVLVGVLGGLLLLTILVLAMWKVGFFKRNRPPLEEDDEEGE

With `N=C(N)NCCC[C@@H]1NC(=O)N(CC(=O)N[C@@H](CC(=O)O)C(=O)N[C@@H](CO)C(=O)O)C1=O` the IC50 (Homo sapiens [1]) was 10000 nM.

Work on `C[C@@]1(c2ccc(C(=N)N)cc2)NC(=O)N(CC(=O)N[C@@H](CC(=O)O)c2ccccc2)C1=O` yielded a bioavailability [2] of 10%, a Ki [3] of 9 nM and a Ki [4] of 0.17 nM. For the same compound, the IC50 (Canis familiaris) was 100 nM, the IC50 (Homo sapiens [1]) was 20 nM and the IC50 (Homo sapiens [5]) was 100 nM.

Compound `N=C(N)NCCC[C@@H]1NC(=O)N(CC(=O)N[C@@H](CC(=O)O)C(=O)N[C@H](C(=O)O)c2ccccc2)C1=O` has an IC50 (Homo sapiens [1]) of 900 nM.

`C[C@]1(c2ccc(C(=N)N)cc2)NC(=O)N(CC(=O)N[C@H](CC(=O)O)c2ccccc2)C1=O` gave an IC50 (Homo sapiens [1]) of 5000 nM.

Work on `C[C@@]1(c2ccc(C(=N)N)cc2)NC(=O)N(CC(=O)N[C@H](CC(=O)O)c2ccccc2)C1=O` yielded an IC50 (Homo sapiens [1]) of 50000 nM.

Compound `CC1(c2ccc(C(=N)N)cc2)NC(=O)N(CC(=O)NC(CC(=O)O)c2cccnc2)C1=O` (stereo unspecified) has an IC50 (Homo sapiens [1]) of 100 nM.

`CC1(c2ccc(C(=N)N)cc2)NC(=O)N(CC(=O)NC(CC(=O)O)c2cccc3ccccc23)C1=O` (stereo unspecified) gave an IC50 (Homo sapiens [1]) of 300 nM.

For `C[C@]1(c2ccc(C(=N)N)cc2)NC(=O)N(CC(=O)N[C@@H](CC(=O)O)c2ccccc2)C1=O`, the IC50 (Homo sapiens [1]) was 6000 nM.

`CCOC(=O)C[C@H](NC(=O)CN1C(=O)N[C@@](C)(c2ccc(C(=N)N)cc2)C1=O)c1ccccc1` [CARAFIBAN] showed a bioavailability [2] of 42%, a half-life [6] of 1.4 h and a half-life [7] of 0.8 h. It also gave a half-life [8] of 7.9 h and a half-life [9] of 9.9 h.

In the case of `CC1(c2ccc(C(=N)N)cc2)NC(=O)N(CC(=O)NC(CC(=O)O)c2ccc3c(c2)OCO3)C1=O` (stereo unspecified), the IC50 (Homo sapiens [1]) is reported as 80 nM.

In the case of `CC1(c2ccc(C(=N)N)cc2)NC(=O)N(CC(=O)NC(CC(=O)O)c2ccccc2)C1=O` (stereo unspecified), the bioavailability [2] is reported as 5% and the IC50 (Homo sapiens [1]) is reported as 200 nM.
